In ChEMBL document CHEMBL1909624, “BRN-103, a novel nicotinamide derivative, inhibits VEGF-induced angiogenesis and proliferation in human umbilical vein endothelial cells” (2011):
Active and inactive are the calls of the source. The rule behind the calls is not given here.

Experiments:
HUVEC [1] = experiment: Antiangiogenic activity in HUVEC assessed as decrease in VEGF-induced cell migration at 10 uM after 24 hrs by transwell migration assay; format: functional, cell-based; conditions: Homo sapiens
HUVEC [2] = experiment: Cytotoxicity against human HUVEC; format: functional
HUVEC [3] = experiment: Antiangiogenic activity in HUVEC assessed as inhibition of VEGF-induced cell proliferation by BrdU incorporation assay; format: functional, cell-based; conditions: Homo sapiens
How it was run: (§1)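 DNA synthesis was measured by BrdU incorporation in 0.1% serum-starved HUVECs stimulated with VEGF, with or without compound. Incorporated BrdU was detected with an anti-BrdU monoclonal antibody using a commercial ELISA kit. Mean of three experiments with SD; ANOVA with Dunnett's post-hoc test.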

HUVEC [4] = experiment: Antiangiogenic activity in HUVEC assessed as decrease in VEGF-induced cell migration after 24 hrs by transwell migration assay; format: functional, cell-based; conditions: Homo sapiens
How it was run: (§2)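 HUVECs were seeded in a Boyden chamber on a porous membrane, with test compound in 0.1% EBM in the upper chamber and 10 ng/ml VEGF in the lower. After 24 h, cells that had crossed the pores were counted. Mean of three independent experiments with SD; ANOVA with Dunnett's post-hoc test.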

HUVEC [5] = experiment: Antiangiogenic activity in VEGF-stimulated HUVEC assessed as inhibition of capillary tube formation preincubated for 1 hr measured after 6 hrs by photographic analysis; format: functional, cell-based; conditions: Homo sapiens
How it was run: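 HUVECs were pretreated with compound for 1 h, then seeded at 4–7 × 10⁴ cells on growth factor-reduced Matrigel in EBM with or without 10 ng/ml VEGF. After 6 h, tubes were photographed at ×100 and counted manually in low-power fields. Mean of three experiments with SD.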

Aorta = experiment: Inhibition of VEGF-induced angiogenesis in C57BL/6 mouse aortic rings assessed as decrease in microvessel sprouting after 7 days; format: functional, tissue-based
[6] = target: Vascular endothelial growth factor receptor 2 (Homo sapiens) (UniProt P35968); experiment: Inhibition of VEGFR2 phosphorylation at tyr-1175 in VEGF-stimulated HUVEC preincubated for 1 hr before VEGF induction measured after 5 mins by Western blot analysis
Chain of Vascular endothelial growth factor receptor 2 (Homo sapiens) (P35968 whole entry): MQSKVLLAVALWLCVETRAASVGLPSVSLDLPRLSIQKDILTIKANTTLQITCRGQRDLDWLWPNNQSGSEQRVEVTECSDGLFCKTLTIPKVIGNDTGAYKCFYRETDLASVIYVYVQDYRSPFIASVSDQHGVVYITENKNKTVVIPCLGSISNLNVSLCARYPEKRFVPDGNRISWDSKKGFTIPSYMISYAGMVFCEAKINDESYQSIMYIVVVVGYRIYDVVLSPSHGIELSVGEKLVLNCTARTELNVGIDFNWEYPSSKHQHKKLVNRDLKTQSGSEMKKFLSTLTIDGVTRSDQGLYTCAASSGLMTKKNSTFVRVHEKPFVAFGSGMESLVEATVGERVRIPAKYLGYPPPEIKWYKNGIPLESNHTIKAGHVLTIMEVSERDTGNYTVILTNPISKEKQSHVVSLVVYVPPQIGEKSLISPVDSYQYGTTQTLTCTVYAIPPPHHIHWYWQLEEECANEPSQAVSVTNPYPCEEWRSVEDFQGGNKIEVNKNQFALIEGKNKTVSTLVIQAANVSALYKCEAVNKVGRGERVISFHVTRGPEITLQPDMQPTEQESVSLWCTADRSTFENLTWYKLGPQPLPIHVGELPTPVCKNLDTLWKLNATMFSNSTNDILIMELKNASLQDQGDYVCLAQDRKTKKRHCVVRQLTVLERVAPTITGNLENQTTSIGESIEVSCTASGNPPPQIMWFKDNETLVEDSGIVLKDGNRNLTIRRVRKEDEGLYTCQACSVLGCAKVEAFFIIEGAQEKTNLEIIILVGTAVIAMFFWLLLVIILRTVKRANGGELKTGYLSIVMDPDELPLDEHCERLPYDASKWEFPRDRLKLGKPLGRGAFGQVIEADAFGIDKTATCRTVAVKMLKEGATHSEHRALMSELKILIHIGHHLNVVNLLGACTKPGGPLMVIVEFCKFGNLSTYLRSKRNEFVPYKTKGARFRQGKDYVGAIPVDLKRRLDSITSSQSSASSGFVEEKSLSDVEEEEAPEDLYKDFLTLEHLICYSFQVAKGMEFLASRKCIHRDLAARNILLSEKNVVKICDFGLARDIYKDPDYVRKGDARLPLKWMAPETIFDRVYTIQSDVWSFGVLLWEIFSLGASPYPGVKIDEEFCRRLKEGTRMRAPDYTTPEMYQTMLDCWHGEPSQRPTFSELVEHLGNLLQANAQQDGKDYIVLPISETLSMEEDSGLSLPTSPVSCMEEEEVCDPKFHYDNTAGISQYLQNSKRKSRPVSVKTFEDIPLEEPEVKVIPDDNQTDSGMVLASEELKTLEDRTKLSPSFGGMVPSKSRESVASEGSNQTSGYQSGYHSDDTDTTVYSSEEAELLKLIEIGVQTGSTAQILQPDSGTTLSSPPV
How it was run: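 HUVECs were pretreated with compound for 1 h, stimulated with 10 ng/ml VEGF for 5 min, and lysed. Western blot used an anti-phospho-VEGFR2 antibody, with total VEGFR and β-actin as internal controls. Blot representative of three separate experiments.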

HUVEC [7] = experiment: Inhibition of AKT phosphorylation at Ser-473 in VEGF-stimulated HUVEC preincubated for 1 hr before VEGF induction measured after 30 mins by Western blot analysis; format: cell-based; conditions: Homo sapiens
How it was run: (§3)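 0.1% serum-starved HUVECs were pretreated with compound for 1 h, then given 10 ng/ml VEGF for 5 min (p-ERK), 30 min (p-AKT) or 1 h (p-eNOS). Lysates were Western-blotted with phospho-specific and total AKT, ERK and eNOS antibodies. Bands were quantified as the mean of three experiments with SD; ANOVA with Dunnett's test.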

[8] = target: T1, Nitric oxide synthase 3 (Homo sapiens) (UniProt P29474); experiment: Inhibition of eNOS phosphorylation at […] in VEGF-stimulated HUVEC preincubated for 1 hr before VEGF induction measured after 1 hr by Western blot analysis; how it was run: as §3
T1 sequence (whole entry): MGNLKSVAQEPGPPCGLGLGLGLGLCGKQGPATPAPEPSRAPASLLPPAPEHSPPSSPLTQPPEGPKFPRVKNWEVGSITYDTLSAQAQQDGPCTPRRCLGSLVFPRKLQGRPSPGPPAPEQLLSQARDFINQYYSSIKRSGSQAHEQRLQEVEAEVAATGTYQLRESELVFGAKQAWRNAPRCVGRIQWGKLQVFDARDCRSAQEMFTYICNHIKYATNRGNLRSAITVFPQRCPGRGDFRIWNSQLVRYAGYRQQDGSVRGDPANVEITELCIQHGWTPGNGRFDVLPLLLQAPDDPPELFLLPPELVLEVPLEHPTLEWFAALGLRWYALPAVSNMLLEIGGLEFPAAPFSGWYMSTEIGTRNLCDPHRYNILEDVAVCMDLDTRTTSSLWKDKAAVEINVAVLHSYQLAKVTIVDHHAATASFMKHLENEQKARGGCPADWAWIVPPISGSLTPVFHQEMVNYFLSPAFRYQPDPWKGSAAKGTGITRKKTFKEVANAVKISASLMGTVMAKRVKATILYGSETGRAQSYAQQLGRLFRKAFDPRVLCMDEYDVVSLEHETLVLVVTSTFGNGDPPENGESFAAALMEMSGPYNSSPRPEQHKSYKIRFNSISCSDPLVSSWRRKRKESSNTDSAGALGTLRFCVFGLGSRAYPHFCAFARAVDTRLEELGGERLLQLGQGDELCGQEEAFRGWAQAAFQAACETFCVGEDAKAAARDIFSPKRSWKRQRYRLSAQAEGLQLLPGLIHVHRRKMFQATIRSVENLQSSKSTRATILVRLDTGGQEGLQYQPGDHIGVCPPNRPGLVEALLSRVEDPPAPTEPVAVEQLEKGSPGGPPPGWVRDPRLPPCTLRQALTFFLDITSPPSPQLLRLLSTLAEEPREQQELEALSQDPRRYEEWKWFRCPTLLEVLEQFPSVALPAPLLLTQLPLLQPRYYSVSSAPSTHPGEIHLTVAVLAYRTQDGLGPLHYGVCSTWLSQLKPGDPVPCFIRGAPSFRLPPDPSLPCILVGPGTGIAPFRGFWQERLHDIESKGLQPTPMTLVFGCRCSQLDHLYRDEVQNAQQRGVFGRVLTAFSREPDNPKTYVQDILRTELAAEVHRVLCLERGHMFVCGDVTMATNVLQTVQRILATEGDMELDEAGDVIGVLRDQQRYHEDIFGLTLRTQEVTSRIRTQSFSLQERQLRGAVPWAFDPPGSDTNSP

HUVEC [9] = experiment: Inhibition of ERK phosphorylation at Thr202/Tyr204 in VEGF-stimulated HUVEC preincubated for 1 hr before VEGF induction measured after 5 mins by Western blot analysis; format: cell-based; conditions: Homo sapiens; how it was run: as §3
HUVEC [10] = experiment: Antiangiogenic activity in HUVEC assessed as decrease in VEGF-induced cell migration after 24 hrs by wound healing assay; conditions: Homo sapiens
HUVEC [11] = experiment: Antiangiogenic activity in HUVEC assessed as decrease in VEGF-induced cell migration at 50 uM after 24 hrs by transwell migration assay; format: functional, cell-based; conditions: Homo sapiens
HUVEC [12] = experiment: Antiangiogenic activity in HUVEC assessed as decrease in VEGF-induced cell migration at 1 uM after 24 hrs by transwell migration assay; format: functional, cell-based; conditions: Homo sapiens; how it was run: as §2
HUVEC [13] = experiment: Antiangiogenic activity in HUVEC assessed as inhibition of VEGF-induced cell proliferation at 1 uM by BrdU incorporation assay; format: functional, cell-based; conditions: Homo sapiens; how it was run: as §1
HUVEC [14] = experiment: Inhibition of AKT phosphorylation at Ser-473 in VEGF-stimulated HUVEC at 1 uM preincubated for 1 hr before VEGF induction measured after 30 mins by Western blot analysis; format: cell-based; conditions: Homo sapiens; how it was run: as §3
[15] = target: T1, Nitric oxide synthase 3 (Homo sapiens); experiment: Inhibition of eNOS phosphorylation at […] in VEGF-stimulated HUVEC at 1 uM preincubated for 1 hr before VEGF induction measured after 1 hr by Western blot analysis; how it was run: as §3
HUVEC [16] = experiment: Inhibition of ERK phosphorylation at Thr202/Tyr204 in VEGF-stimulated HUVEC at 1 uM preincubated for 1 hr before VEGF induction measured after 5 mins by Western blot analysis; format: cell-based; conditions: Homo sapiens; how it was run: as §3
HUVEC [17] = experiment: Antiangiogenic activity in HUVEC assessed as decrease in VEGF-induced cell migration at 25 uM after 24 hrs by transwell migration assay; format: functional, cell-based; conditions: Homo sapiens

For O=C(Nc1cccc(Cl)c1)c1cccnc1NC1CCN(Cc2ccccc2)CC1, the Activity (HUVEC [1]) was “Active”, the IC90 (HUVEC [2]) was 9.42 µM and the inhibition (HUVEC [3]) was “Dose-dependent effect”. For the same molecule, the Activity (HUVEC [4]) was “Dose-dependent effect”, the inhibition (HUVEC [5]) was “Dose-dependent effect” and the inhibition (Aorta) was “Dose-dependent effect”. The inhibition [6] was “Dose-dependent effect”, the inhibition (HUVEC [7]) was “Dose-dependent effect” and the inhibition [8] was “Dose-dependent effect”. The inhibition (HUVEC [9]) was “Dose-dependent effect” and the Activity (HUVEC [10]) was “Dose-dependent effect”.

For O=C(Nc1cccc(Cl)c1)c1cccnc1N1CCN(C(=O)c2cccc(F)c2)CC1, the Activity (HUVEC [11]) was “Active” and the IC90 (HUVEC [2]) was over 50 µM.

In the case of CCN(CC)CCNC(=O)c1c(C)[nH]c(/C=C2\C(=O)Nc3ccc(F)cc32)c1C [SUNITINIB], the Activity (HUVEC [12]) is reported as “Active”, the IC90 (HUVEC [2]) is reported as 1 µM and the inhibition (HUVEC [13]) is reported as “Active”. The inhibition (HUVEC [14]) was “inactive”, the inhibition [15] was “Active” and the inhibition (HUVEC [16]) was “Active”.

With COc1ccc(C(=O)N2CCN(c3ncccc3C(=O)Nc3cccc(Cl)c3)CC2)cc1 the Activity (HUVEC [11]) was “Active” and the IC90 (HUVEC [2]) was over 50 µM.

O=C(Nc1cccc(Cl)c1)c1cccnc1NC[C@@H]1CN(Cc2ccc(F)cc2)C(=O)CO1 was tested, and the Activity (HUVEC [11]) was “Active” and the IC90 (HUVEC [2]) was over 50 µM.

For O=C(Nc1cccc(Cl)c1)c1cccnc1NC1CCN(CO)CC1, the Activity (HUVEC [17]) was “Active” and the IC90 (HUVEC [2]) was 29.2 µM.
